ChEMBL document CHEMBL1143333, “Amide derivatives of ethacrynic acid: synthesis and evaluation as antagonists of Wnt/beta-catenin signaling and CLL cell survival” (Bioorg Med Chem Lett, 2009)
pEC50, pIC50: −log10 of the molar value.

Assays:
[1] = Cytotoxicity against human CLL cells after 48 hrs by MTT method; type: functional, cell-based
How it was run: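 Freshly isolated CLL cells plated at 2.5 × 10^5 per well and exposed to compounds for 48 h. MTT added at 1/10 volume of a 5 mg/mL stock, followed by overnight incubation at 37 °C before read-out of viability.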

[2] = Inhibition of Wnt/beta-catenin signaling in human SW480 cells by fluorimetry

Structure (SMILES)	pEC50 [1]	pIC50 [2]
C=C(CC)C(=O)c1ccc(OCC(=O)Nc2cc(Cl)ccc2C(=O)O)c(Cl)c1Cl	4.86	5.02
C=C(CC)C(=O)c1ccc(OCC(=O)Nc2ccc(C(=O)NC(CCC(=O)OCC)C(=O)OCC)cc2)c(Cl)c1Cl (centres undefined)	5.68	5.58
C=C(CC)C(=O)c1ccc(OCC(=O)Nc2ccc(CC(=O)O)cc2)c(Cl)c1Cl	5.49	< 4.30
C=C(CC)C(=O)c1ccc(OCC(=O)Nc2ccc(S(=O)(=O)O)cc2)c(Cl)c1Cl	< 4.60	< 4.30
C=C(CC)C(=O)c1ccc(OCC(=O)Nc2ccc(/C=C/C(=O)OCC)cc2)c(Cl)c1Cl	5.77	5.42
C=C(CC)C(=O)c1ccc(OCC(=O)Nc2ccc(/C=C/C(=O)O)cc2)c(Cl)c1Cl	5.52	5.60
C=C(CC)C(=O)c1ccc(OCC(=O)Nc2ccc3c(c2)C(=O)NC3=O)c(Cl)c1Cl	5.60	5.31
C=C(CC)C(=O)c1ccc(OCC(=O)NCCc2c[nH]c3ccccc23)c(Cl)c1Cl	5.23	4.97
C=C(CC)C(=O)c1ccc(OCC(=O)Nc2ccc(C(=O)O)cn2)c(Cl)c1Cl	4.83	< 4.30
C=C(CC)C(=O)c1ccc(OCC(=O)NCO[N+](=O)[O-])c(Cl)c1Cl	5.39	< 4.30
C=C(CC)C(=O)c1ccc(OCC(=O)Nc2ccc3c(C)cc(=O)oc3c2)c(Cl)c1Cl	5.55	5.58
C=C(CC)C(=O)c1ccc(OCC(=O)Nc2ccc(O)cc2)c(Cl)c1Cl	5.19	< 4.30
C=C(CC)C(=O)c1ccc(OCC(=O)Nc2ccc(C(N)=O)cc2)c(Cl)c1Cl	5.43	5.32
C=C(CC)C(=O)c1ccc(OCC(=O)Nc2ccc(C(=O)O)cc2)c(Cl)c1Cl	5.30	5.24
C=C(CC)C(=O)c1ccc(OCC(=O)Nc2ccc(O)c(Cl)c2)c(Cl)c1Cl	5.26	5.42
C=C(CC)C(=O)c1ccc(OCC(=O)NCC2CCC(C(=O)O)CC2)c(Cl)c1Cl (centres undefined)	5.10	< 4.30
C=C(CC)C(=O)c1ccc(OCC(=O)Nc2cccc(C(=O)O)c2)c(Cl)c1Cl	4.69	5.23
C=C(CC)C(=O)c1ccc(OCC(=O)Nc2ccc(C(=O)O)c(O)c2)c(Cl)c1Cl	< 4.60	< 4.30
C=C(CC)C(=O)c1ccc(OCC(=O)Nc2ccc(C(=O)OC)cc2)c(Cl)c1Cl	5.39	4.94
C=C(CC)C(=O)c1ccc(OCC(=O)Nc2ccc3c(c2)C(=O)c2ccccc2C3=O)c(Cl)c1Cl	5.68	5.53
C=C(CC)C(=O)c1ccc(OCC(=O)NCCCN2CCCC2=O)c(Cl)c1Cl	4.86	< 4.30

Structure (SMILES)	pEC50 [1]	pIC50 [2]
C=C(CC)C(=O)c1ccc(OCC(=O)NC(CS)C(=O)OCC)c(Cl)c1Cl (centres undefined)	5.32	< 4.30
C=C(CC)C(=O)c1ccc(OCC(=O)Nc2ccc(/C=C/C(=O)NO)cc2)c(Cl)c1Cl	5.59	5.74
C=C(CC)C(=O)c1ccc(OCC(=O)Nc2ccc(C#N)cc2)c(Cl)c1Cl	5.11	5.16
C=C(CC)C(=O)c1ccc(OCC(=O)Nc2ccc(Cl)c(C(=O)O)c2)c(Cl)c1Cl	4.80	< 4.30
C=C(CC)C(=O)c1ccc(OCC(=O)NCCO)c(Cl)c1Cl	< 4.60	< 4.30
C=C(CC)C(=O)c1ccc(OCC(=O)Nc2ccc(C(C)=O)cc2)c(Cl)c1Cl	5.41	5.30
C=C(CC)C(=O)c1ccc(OCC(=O)Nc2nc(/C(=N\OC)C(=O)O)cs2)c(Cl)c1Cl	< 4.60	< 4.30
C=C(CC)C(=O)c1ccc(OCC(=O)Nc2nc3ccccc3s2)c(Cl)c1Cl	5.82	5.31
C=C(CC)C(=O)c1ccc(OCC(=O)NCCN2CCOCC2)c(Cl)c1Cl	5.19	< 4.30
C=C(CC)C(=O)c1ccc(OCC(=O)Nc2ccc(Cc3ccc(N4C(=O)C5C6C=CC(C6)C5C4=O)cc3)cc2)c(Cl)c1Cl (centres undefined)	5.74	5.53
C=C(CC)C(=O)c1ccc(OCC(=O)Nc2ccc3cc(C(=O)O)ccc3c2)c(Cl)c1Cl	5.43	5.53
C=C(CC)C(=O)c1ccc(OCC(=O)Nc2ccc([C@]3(CC)CCC(=O)NC3=O)cc2)c(Cl)c1Cl	5.55	5.35
C=C(CC)C(=O)c1ccc(OCC(=O)NO)c(Cl)c1Cl	5.35	5.00
C=C(CC)C(=O)c1ccc(OCC(=O)Nc2ccc(O)c([N+](=O)[O-])c2)c(Cl)c1Cl	5.13	5.37
C=C(CC)C(=O)c1ccc(OCC(=O)Nc2ccc3c(c2)C(O)N=NC3O)c(Cl)c1Cl (centres undefined)	5.07	5.18
C=C(CC)C(=O)c1ccc(OCC(=O)Nc2ccc3nc[nH]c3c2)c(Cl)c1Cl	5.49	5.44
C=C(CC)C(=O)c1ccc(OCC(=O)Nc2cc(OC)c(OC)cc2C(=O)O)c(Cl)c1Cl	4.66	< 4.30
C=C(CC)C(=O)c1ccc(OCC(=O)NC2CCN(CC(=O)OC)CC2)c(Cl)c1Cl	4.97	< 4.30
C=C(CC)C(=O)c1ccc(OCC(=O)NCC(=O)O)c(Cl)c1Cl	< 4.60	< 4.30
CCC(C)C(=O)c1ccc(OCC(=O)O)c(Cl)c1Cl (centres undefined)	< 4.60	< 4.30
C=C(CC)C(=O)c1ccc(OCC(=O)O)c(Cl)c1Cl [ETHACRYNIC ACID]	5.00	4.49
